Apaf-1 inh: human Apaf-1 inhibition; O14727; actives 0.71% (n = 330,000); inhibition, % at 20 µM; AID 489030; reconstituted apoptosome caspase-3 activity, DEVD-Rh110 fluorescence; active = inhibition of at least 40% at 20 µM
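System – cell-free apoptosome with Apaf-1, procaspase-3 and caspase-9 · Buffer or medium – pH 7.5 Hepes buffer with CHAPS, BSA, DTT · Also added – cytochrome c with DEVD-Rh110 · Times – 30 min compound preincubation, 50 min activation, room temperature · Technique – Rh110 fluorescence intensity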
UBC13 inh: human UBC13 polyubiquitination inhibition. AID 485273. inhibition, % at 20 µM. UBC13 polyubiquitin chain formation, TR-FRET. P61088. actives 0.47% (n = 330,000); in the data active = inhibition above about 45%, passing the limit was not always enough
MEKK2 mut-MEK5: signal of MEK5 binding to mutant human MEKK2 PB1 domain. percent response, % at 10 µM. bead flow cytometry, Alexa488-MEK5 binding to MEKK2 mutant. actives 0.35% (n = 290,000); in the data active = percent response above about 24%, passing the limit was not always enough
MEKK3 PB1 HTS: raises or lowers MEK5 binding to the human MEKK3 PB1 domain; bead-based flow cytometry, Alexa488-MEK5 binding to MEKK3; actives lie on both sides; 0 = blocked by unlabeled MEK5, 100 = vehicle; binding response (% of control), % at 10 µM; actives 1.4% (n = 290,000); AID 1529;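 active = binding response more than 3 SD above or below the average of its plate-row segment, actives on both sides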;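 also: Alexa488 bead fluorescence after subtracting the streptavidin-only scavenger bead signal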
Target sequence (Q99759 whole entry, looked up, the tested form may be a part): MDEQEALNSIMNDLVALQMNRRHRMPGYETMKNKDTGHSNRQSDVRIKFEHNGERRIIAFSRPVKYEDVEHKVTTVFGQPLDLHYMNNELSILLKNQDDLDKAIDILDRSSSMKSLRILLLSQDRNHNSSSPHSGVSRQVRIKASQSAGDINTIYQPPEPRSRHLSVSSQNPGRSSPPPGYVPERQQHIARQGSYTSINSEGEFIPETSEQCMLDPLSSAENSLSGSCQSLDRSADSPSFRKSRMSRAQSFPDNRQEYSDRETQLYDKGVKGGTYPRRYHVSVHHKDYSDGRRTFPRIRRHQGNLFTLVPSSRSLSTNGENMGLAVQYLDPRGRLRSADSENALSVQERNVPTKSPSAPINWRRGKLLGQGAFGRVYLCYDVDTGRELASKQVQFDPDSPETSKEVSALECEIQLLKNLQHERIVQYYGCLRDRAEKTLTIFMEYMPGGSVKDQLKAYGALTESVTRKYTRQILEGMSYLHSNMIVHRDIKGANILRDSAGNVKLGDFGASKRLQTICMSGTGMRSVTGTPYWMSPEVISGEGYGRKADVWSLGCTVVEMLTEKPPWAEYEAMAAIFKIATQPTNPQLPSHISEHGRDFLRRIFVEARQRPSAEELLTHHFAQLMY
MEKK2 WT-MEK5: raises or lowers MEK5 binding to wildtype human MEKK2 PB1 domain. Q9Y2U5. bead flow cytometry, Alexa488-MEK5 binding to MEKK2 WT; actives lie on both sides. binding response (% of control), % at 10 µM. actives 1.1% (n = 290,000). AID 1531; in the data active = binding response below about 67% or above about 130%
Apaf-1 inh conf2: Apaf-1 inhibition, single-dose confirmed; shares compounds with Apaf-1 inh; reconstituted apoptosome, caspase-3 DEVD-Rh110 fluorescence; inhibition, % at 20 µM; actives 25% (n = 1,800); AID 504614;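 active = mean inhibition of at least 40% at 20 µM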
Rh110 quench: Rh110 signal interference in Apaf-1 inhibitor counter-screen; shares compounds with Apaf-1 inh; Rh110 fluorescence interference, quenched caspase reaction; activation (fluorescence interference), % at 20 µM; 1,800 tested, under 10 active; AID 504615;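 active = signal rise of 40% or more at 20 µM, treated as a fluorescence artifact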
Apaf1 inh interf: Apaf-1 inhibitor counter-screen fluorescence artifact; shares compounds with Apaf-1 inh; fluorescence interference counterscreen, Apaf-1 assay format; IC50, µM; 460 tested, under 10 active; call rule not given here
Large screens that a line does not name were inactive (follow-up assays come after a bar, where shown); ! = a repeat was not active. Rows were chosen to be rich in hits. Some 2.9% of all compounds tested hit in one or more screens of this group.

CCOC(=O)NC1(C(F)(F)F)NC(=O)N(c2ccc(F)cc2)C1=O (centres undefined)	none
O=C1C(Nc2cccc(O)c2)=C(N2CCCCC2)C(=O)c2ccccc21	Apaf-1 inh 88 | Apaf-1 inh conf2 91 | Rh110 quench inactive | Apaf1 inh interf inactive
Oc1ccc(CNc2ccccc2F)c2cccnc12	none
COc1ccc(/C=C2\SC(=S)N(CCC(=O)N3CCCCC3)C2=O)cc1	none
Cc1nn(-c2ccccc2)c2c1C(c1ccccc1)C(C#N)=C(N)O2 (centres undefined)	Apaf-1 inh 96.5 | Apaf-1 inh conf2 inactive | Rh110 quench inactive
O=C(CNc1cccc2ccccc12)N/N=C/C(Br)=C/c1ccccc1	Apaf-1 inh 64.9 | Apaf-1 inh conf2 inactive | Rh110 quench inactive
O=C(Cn1cnc2cc([N+](=O)[O-])ccc2c1=O)Nc1cccc2ccccc12	none
O=C(O)COc1ccccc1Cc1ccccc1	none
O=C(CS(=O)c1ccc(F)cc1)N1CCOCC1 (centres undefined)	none
CC1=NN(c2ccccc2)C(=O)/C1=C\N(O)c1ccccc1	Apaf-1 inh 70.5 | Apaf-1 inh conf2 inactive | Rh110 quench inactive
CCN(CC(=O)Nc1ccc(NC(C)=O)cc1)C(=O)c1ccccc1Sc1ccccc1C#N	Apaf-1 inh 55.7 (no result: MEKK2 mut-MEK5, MEKK3 PB1 HTS, MEKK2 WT-MEK5) | Apaf-1 inh conf2 inactive | Rh110 quench inactive
CCN(c1ccccc1)c1cc2ccccc2c(=O)[nH]1	Apaf-1 inh 95.8 | Apaf-1 inh conf2 59.1 | Rh110 quench inactive | Apaf1 inh interf inactive
COc1ccc(OC)c2c1C(=O)c1ccccc1C2=O	Apaf-1 inh 63 | Apaf-1 inh conf2 inactive | Rh110 quench inactive
O=C(C(=O)N1CCCCC1)c1cn(CC(=O)N2CCCCCC2)c2ccccc12	none
Cc1cccc(N2CCN(C(=O)c3cc4cc(F)ccc4[nH]3)CC2)c1C	Apaf-1 inh 42 | Apaf-1 inh conf2 inactive | Rh110 quench inactive
Oc1ccccc1CNc1cccc2cccnc12	Apaf-1 inh 94.7 | Apaf-1 inh conf2 inactive | Rh110 quench inactive
O=C(NNc1cc(N2CCOCC2)nc(N2CCOCC2)n1)c1ccc(Cl)cc1Cl	Apaf-1 inh 47.4 | Apaf-1 inh conf2 inactive | Rh110 quench inactive
O=C1NCC(c2ccccc2)C1C(=O)N/N=C\c1ccc(-c2cccc(Cl)c2Cl)o1 (centres undefined)	Apaf-1 inh 40.0 | Apaf-1 inh conf2 inactive | Rh110 quench inactive
O=C(Cc1cc(=O)[nH][nH]1)N/N=C/c1c(Cl)cccc1Cl	Apaf-1 inh 64! | Apaf-1 inh conf2 inactive | Rh110 quench inactive
Cc1ccc(CSc2nc3c(c(=O)[nH]2)CCC3)cc1	none
CC(C)[n+]1ccn(C2=C([O-])c3ccccc3C(=O)/C2=N\S(=O)(=O)c2ccccc2)c1	Apaf-1 inh 46.2 | Apaf-1 inh conf2 68.3 | Rh110 quench inactive | Apaf1 inh interf inactive
CC(=O)C1=C(O)C(=O)N(CCc2c[nH]c3ccccc23)C1c1ccc(C)cc1 (centres undefined)	none
CCN(Cc1ccccc1)C(=O)c1cccc(S(=O)(=O)N2CCN(c3ccc(F)cc3)CC2)c1	Apaf-1 inh 42.1 (no result: MEKK2 mut-MEK5, MEKK3 PB1 HTS, MEKK2 WT-MEK5) | Apaf-1 inh conf2 inactive | Rh110 quench inactive
O=C(c1ccsc1)N1CCCC(N2CCOCC2)C1 (centres undefined)	none
O=C(CCc1ccncc1)N1CCCC(Nc2ccc(F)c(F)c2)C1 (centres undefined)	none
COc1c(/C=N/Nc2ccc(C(=O)O)cc2)c(CCN(C)C(C)=O)cc2c1OCO2	none
CCC(=O)NC(c1ccco1)c1cc(Cl)c2ccccc2c1O (centres undefined)	none (no result: MEKK2 mut-MEK5, MEKK3 PB1 HTS, MEKK2 WT-MEK5)
Cc1c(CCOC(=O)c2ccc(Cl)cc2Cl)sc[n+]1CC(=O)c1ccccc1	Apaf-1 inh 55.9 (no result: MEKK2 mut-MEK5, MEKK3 PB1 HTS, MEKK2 WT-MEK5) | Apaf-1 inh conf2 inactive | Rh110 quench inactive
O=C(CCc1c[nH]c2ccccc12)NCc1ccco1	none
CSCCC(NC(=O)c1ccccc1Br)C(=O)N1CCN(C(C)=O)CC1 (centres undefined)	Apaf-1 inh 48 (no result: MEKK2 mut-MEK5, MEKK3 PB1 HTS, MEKK2 WT-MEK5) | Apaf-1 inh conf2 inactive | Rh110 quench inactive
COc1ccc(CN(C)C(=O)c2ccc(OCC(=O)Nc3cccc(C(F)(F)F)c3)c(OC)c2)c(OC)c1	Apaf-1 inh 44.9 (no result: MEKK2 mut-MEK5, MEKK3 PB1 HTS, MEKK2 WT-MEK5) | Apaf-1 inh conf2 inactive | Rh110 quench inactive
CCOC(=O)c1c(C)oc2ccc(O)cc12	none
COc1ccc(C2/C(=C(/O)c3ccc4c(c3)CC(C)O4)C(=O)C(=O)N2CCCn2ccnc2)cc1 (centres undefined)	Apaf-1 inh 42 | Apaf-1 inh conf2 inactive | Rh110 quench inactive
O=C(Nc1ccc(S(=O)(=O)Nc2ncccn2)cc1)c1cnc(Cl)c(Cl)c1	none
CSc1ccc(/C=N/NC(=O)CNc2cccc3ccccc23)cc1	Apaf-1 inh 85.7 | Apaf-1 inh conf2 inactive | Rh110 quench inactive
CC/C(=N\N=C(/CC)c1ccccc1N)c1ccccc1N	none (no result: MEKK2 mut-MEK5, MEKK3 PB1 HTS, MEKK2 WT-MEK5)
Cc1ccc(-c2ccc(/C=N\NC(=O)C3C(=O)NCC3c3ccccc3)o2)cc1Cl (centres undefined)	Apaf-1 inh 42.7 | Apaf-1 inh conf2 inactive | Rh110 quench inactive
CCOC(=O)C1Nc2ccccc2C2C(O)C(O)CC12 (centres undefined)	Apaf-1 inh 66 | Apaf-1 inh conf2 inactive | Rh110 quench inactive
Cc1[nH]n(-c2ccccc2)c(=O)c1C(C[N+](=O)[O-])c1ccc(F)cc1 (centres undefined)	Apaf-1 inh 93.8 | Apaf-1 inh conf2 inactive | Rh110 quench inactive
O=C1NCCCC2c3c(cc(Br)c(O)c3Br)OC12N1CCOCC1 (centres undefined)	none
O=C(OCCNc1nc(-c2ccccc2)nc2ccccc12)c1cccnc1	none
CCCCC[n+]1ccn(C2=C([O-])c3ccccc3C(=O)/C2=N\S(=O)(=O)c2ccc(Br)cc2)c1	Apaf-1 inh 61.0 | Apaf-1 inh conf2 43.2 | Rh110 quench inactive | Apaf1 inh interf inactive
O=C(CCc1ccccn1)NC1CCCc2c1cnn2-c1ccc(F)cc1F (centres undefined)	none
CC1=NN(c2ccccc2)C(=O)/C1=C/c1ccc(Cl)cc1	Apaf-1 inh 95.9 | Apaf-1 inh conf2 inactive | Rh110 quench inactive
N/C(=N\OC(=O)CSc1ccccc1)c1ccncc1	none
O=C(O)CCC(=O)NCCc1cccc(Cl)c1	none
CC12COC3(P(=O)(c4ccccc4)c4ccccc4)CC1CCC23CP(=O)(c1ccccc1)c1ccccc1 (centres undefined)	Apaf-1 inh 41.3 | Apaf-1 inh conf2 inactive | Rh110 quench inactive
Cc1ccc(C(=O)c2c(C)oc3c2C(=O)C(=O)c2ccccc2-3)cc1	Apaf-1 inh 88 | Apaf-1 inh conf2 73 | Rh110 quench inactive | Apaf1 inh interf inactive

High-throughput results: PubChem BioAssay, several laboratories
